IC50 and inhibition data for 30 compounds are collected here from PubChem BioAssay AID624164 (Southern Research Specialized Biocontainment Screening …, 2012).

Calls of active or inactive are those of the source.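 How the source made its calls: active means inhibition of 30% or more at any tested concentration; inactive means the rest.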

As a reminder, the IC50 is the point on the concentration scale where inhibition reaches its midpoint.

In one assay the target is Leucine aminopeptidase (Plasmodium falciparum (isolate 3D7)) (UniProt Q8IL11). The experiment in a line: inhibition of P. falciparum M17 leucine aminopeptidase – biochemical, QFRET, H-Leu-NHMec substrate, set 3, selectivity assay for PFM1AAP inhibitor project, dose response (AID 624164). The following applies: purified rPFM17LAP, H-Leu-NHMec fluorogenic cleavage. The procedure, abridged: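 Material: recombinant PFM17LAP enzyme / Quantity: enzyme 5 µg/mL / Schedule: enzyme reaction with compound, 90 min at room temperature / Technique: fluorescence of released NHMec, excitation 370 nm, emission 460 nm / Reagent: H-Leu-NHMec 0.1 mM / Compound: ten twofold doses from 100 µM, 2% DMSO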
Sequence of Leucine aminopeptidase (Plasmodium falciparum (isolate 3D7)) (Q8IL11 whole entry, looked up): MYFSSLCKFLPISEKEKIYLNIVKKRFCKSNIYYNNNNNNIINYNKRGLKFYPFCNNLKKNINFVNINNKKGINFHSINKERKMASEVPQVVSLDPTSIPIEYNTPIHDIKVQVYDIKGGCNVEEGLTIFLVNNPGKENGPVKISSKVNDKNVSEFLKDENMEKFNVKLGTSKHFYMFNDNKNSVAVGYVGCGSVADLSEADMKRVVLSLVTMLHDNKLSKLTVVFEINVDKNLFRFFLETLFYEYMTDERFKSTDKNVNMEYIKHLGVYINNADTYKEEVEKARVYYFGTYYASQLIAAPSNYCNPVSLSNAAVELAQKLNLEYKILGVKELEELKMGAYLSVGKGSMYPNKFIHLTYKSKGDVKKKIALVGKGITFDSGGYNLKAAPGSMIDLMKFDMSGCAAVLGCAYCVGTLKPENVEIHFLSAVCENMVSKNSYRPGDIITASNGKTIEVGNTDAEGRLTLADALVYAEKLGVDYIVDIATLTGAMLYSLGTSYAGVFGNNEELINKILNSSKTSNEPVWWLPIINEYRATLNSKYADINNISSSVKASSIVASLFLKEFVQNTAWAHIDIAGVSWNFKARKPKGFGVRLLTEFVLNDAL
In the case of `O=C(NCc1ccccc1F)C1CCN(S(=O)(=O)c2ccc(Cl)s2)CC1`, the IC50 is 50 µM.
Same read-out and setting: to `O=C(NCc1cccc(F)c1)C1CCN(S(=O)(=O)c2ccc(Br)s2)CC1` belongs 24.7 µM; to `O=C(NCc1cccc(F)c1)C1CCN(S(=O)(=O)c2ccc(Br)cc2)CC1`, 50.6 µM.
Same read-out and setting: to `O=C(NCc1ccccc1F)C1CCN(S(=O)(=O)c2ccc(Br)cc2)CC1` belongs 82.3 µM; to `O=C(NCc1ccc2c(c1)OCO2)C1CCN(S(=O)(=O)c2ccc(Br)s2)CC1`, 16.4 µM; to `O=C(NCc1ccc2c(c1)OCO2)C1CCN(S(=O)(=O)c2ccc(Cl)s2)CC1`, 35.4 µM.
Consider `O=C(NCc1ccccc1F)C1CCN(S(=O)(=O)c2ccc(Br)s2)CC1`, for which the concentration for half-maximal inhibition (IC50) is 28.5 µM.
Still for that read-out and setting: under `O=C(NCc1ccc(F)cc1)C1CCN(S(=O)(=O)c2ccc(Cl)s2)CC1` stands 43.6 µM.
On the same count and under the same terms, to `O=C(NCc1cccc(F)c1)C1CCN(S(=O)(=O)c2ccc(Cl)s2)CC1` belongs 50 µM; to `O=C(NCc1ccc(F)cc1)C1CCN(S(=O)(=O)c2ccc(Br)s2)CC1`, 44.3 µM.

Staying with this assay, now noted: purified rPFM17LAP, H-Leu-NHMec fluorogenic cleavage; at 50 µM (top of the series).
Consider `O=C(NCc1ccc2c(c1)OCO2)C1CCN(S(=O)(=O)c2sccc2Br)CC1`, for which the inhibition result was “inactive”.

The same assay, now with this note: purified rPFM17LAP, H-Leu-NHMec fluorogenic cleavage; at 100 µM (top of the series).
Turning to `O=C(NCCc1ccc2c(c1)OCO2)C1CCN(S(=O)(=O)c2ccc(Br)cc2)CC1`, the inhibition result was “inactive”.
Same read-out and setting: under `O=C(NCc1ccc2c(c1)OCO2)C1CCN(S(=O)(=O)c2cc(Br)c(Br)s2)CC1` stands “inactive”; under `O=C(NCCc1ccc2c(c1)OCO2)C1CCN(S(=O)(=O)c2ccc(Cl)s2)CC1`, “inactive”; under `O=C(NCCc1ccc2c(c1)OCO2)C1CCN(S(=O)(=O)c2sccc2Br)CC1`, “inactive”.
The same measure, in the same setting: to `O=C(NCc1cccc(F)c1)C1CCN(S(=O)(=O)c2sccc2Br)CC1` belongs “inactive”; to `O=C(NCc1ccc(F)cc1)C1CCN(S(=O)(=O)c2ccc(Br)cc2)CC1`, “inactive”.
Same read-out and setting: to `O=C(Nc1ccc2c(c1)OCO2)C1CCN(S(=O)(=O)c2ccc(Br)cc2)CC1` belongs “inactive”; to `O=C(Nc1ccc2c(c1)OCO2)C1CCN(S(=O)(=O)c2sccc2Br)CC1`, “inactive”; to `O=C(NCc1cccc(F)c1)C1CCN(S(=O)(=O)c2cc(Br)c(Br)s2)CC1`, “inactive”.
As to `O=C(Nc1ccc2c(c1)OCO2)C1CCN(S(=O)(=O)c2cc(Br)c(Br)s2)CC1`, the inhibition entry is “inactive”.
Same read-out and setting: to `O=C(Nc1ccc2c(c1)OCO2)C1CCN(S(=O)(=O)c2ccc(Br)s2)CC1` belongs “inactive”; to `O=C(NCc1ccccc1F)C1CCN(S(=O)(=O)c2cc(Br)c(Br)s2)CC1`, “inactive”; to `O=C(NCc1ccc(F)cc1)C1CCN(S(=O)(=O)c2cc(Br)c(Br)s2)CC1`, “inactive”.
Still for that read-out and setting: to `O=C(NCc1ccc(F)cc1)C1CCN(S(=O)(=O)c2sccc2Br)CC1` belongs “inactive”; to `O=C(NCCc1ccc2c(c1)OCO2)C1CCN(S(=O)(=O)c2cc(Br)c(Br)s2)CC1`, “inactive”.
With `O=C(NCCc1ccc2c(c1)OCO2)C1CCN(S(=O)(=O)c2ccc(Br)s2)CC1`, the inhibition result was “inactive”.
Still for that read-out and setting: under `O=C(NCc1ccc2c(c1)OCO2)C1CCN(S(=O)(=O)c2ccc(Br)cc2)CC1` stands “inactive”; under `O=C(Nc1ccc2c(c1)OCO2)C1CCN(S(=O)(=O)c2ccc(Cl)s2)CC1`, “inactive”; under `O=C(NCc1ccccc1F)C1CCN(S(=O)(=O)c2sccc2Br)CC1`, “inactive”.
